# Reference: ChEMBL document CHEMBL4138165, “Design, synthesis and biological evaluation of new β-carboline-bisindole compounds as DNA binding, photocleavage agents and topoisomerase I inhibitors” (Eur J Med Chem, 2018)
# The source made the active and inactive calls. No cut-off for these calls is given here.
# Key:
# DU-145 [1] = experiment: Cell cycle arrest in human DU145 cells assessed as accumulation at G2/M phase at 2 uM after 48 hrs by FACS analysis (reference value: 21.07%); assay type: functional
# DNA [2] = experiment: Induction of Escherichia coli pBR322 DNA cleavage at 20 uM incubated in dark condition by agarose gel electrophoresis; assay type: nucleic-acid assay
# Outline: (§1)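 pBR322 plasmid DNA was incubated with 20 µM ligand, either in the dark or under UV-light irradiation for 1 h. Products were separated by gel electrophoresis. Irradiated DNA solution alone served as the control.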
# Calf thymus DNA [3] = experiment: Binding affinity to calf thymus double stranded DNA at 25 uM by UV-vis spectroscopic method; assay type: nucleic-acid assay; conditions: Bos taurus
# DU-145 [4] = experiment: Cell cycle arrest in human DU145 cells assessed as accumulation at sub-G1 phase at 1 uM after 48 hrs by FACS analysis (reference value: 7.71%); assay type: functional
# DU-145 [5] = experiment: Antiproliferative activity against human DU145 cells after 48 hrs by MTT assay; assay type: functional, cell-based; conditions: DU-145, 48 h
# DU-145 [6] = experiment: Cell cycle arrest in human DU145 cells assessed as accumulation at S phase at 1 uM after 48 hrs by FACS analysis (reference value: 16.22%); assay type: functional
# DNA [7] = experiment: Induction of Escherichia coli pBR322 DNA cleavage at 20 uM incubated in presence of UV-light for 1 hr by agarose gel electrophoresis; assay type: nucleic-acid assay; outline: as §1
# MCF7 = experiment: Antiproliferative activity against human MCF7 cells after 48 hrs by MTT assay; assay type: functional, cell-based; conditions: MCF7, 48 h
# DU-145 [8] = experiment: Cell cycle arrest in human DU145 cells assessed as accumulation at G0/G1 phase at 2 uM after 48 hrs by FACS analysis (reference value: 53.60%); assay type: functional
# DU-145 [9] = experiment: Induction of apoptosis in human DU145 cells assessed as early apoptotic cells at 1 uM after 48 hrs by annexin-V/FITC/propidium iodide staining-based FACS analysis (reference value: 3.61%); assay type: functional
# DU-145 [10] = experiment: Induction of apoptosis in human DU145 cells assessed as viable cells at 1 uM after 48 hrs by annexin-V/FITC/propidium iodide staining-based FACS analysis (reference value: 91.44%); assay type: functional; conditions: DU-145, 48 h, read-out: Activity
# DU-145 [11] = experiment: Induction of apoptosis in human DU145 cells assessed as early apoptotic cells at 2 uM after 48 hrs by annexin-V/FITC/propidium iodide staining-based FACS analysis (reference value: 3.61%); assay type: functional
# Calf thymus DNA [12] = experiment: Binding affinity to calf thymus double stranded DNA at 10 uM by spectrofluorimetric method; assay type: nucleic-acid assay; conditions: Bos taurus
# DU-145 [13] = experiment: Induction of apoptosis in human DU145 cells assessed as viable cells at 2 uM after 48 hrs by annexin-V/FITC/propidium iodide staining-based FACS analysis (reference value: 91.44%); assay type: functional; conditions: DU-145, 48 h, read-out: Activity
# DU-145 [14] = experiment: Cell cycle arrest in human DU145 cells assessed as accumulation at S phase at 2 uM after 48 hrs by FACS analysis (reference value: 16.22%); assay type: functional
# DU-145 [15] = experiment: Induction of apoptosis in human DU145 cells assessed as late apoptotic cells at 1 uM after 48 hrs by annexin-V/FITC/propidium iodide staining-based FACS analysis (reference value: 4.46%); assay type: functional
# DU-145 [16] = experiment: Cell cycle arrest in human DU145 cells assessed as accumulation at G2/M phase at 1 uM after 48 hrs by FACS analysis (reference value: 21.07%); assay type: functional
# Calf thymus DNA [17] = experiment: Binding affinity to calf thymus double stranded DNA at 15 uM by ostwald viscometer; assay type: nucleic-acid assay; conditions: Bos taurus
# DU-145 [18] = experiment: Induction of apoptosis in human DU145 cells assessed as necrotic cells at 1 uM after 48 hrs by annexin-V/FITC/propidium iodide staining-based FACS analysis (reference value: 0.49%); assay type: functional
# Calf thymus DNA [19] = experiment: Binding affinity to calf thymus double stranded DNA assessed as hypochromicity at 10 uM by […] method; assay type: nucleic-acid assay; conditions: Bos taurus
# [20] = molecular target: T1, Topoisomerase I (Bos taurus) (UniProt Q2HPH0); experiment: Inhibition of calf thymus DNA topoisomerase 1 at 20 uM using pBR322 DNA as substrate after 30 mins by agarose gel electrophoresis method
# T1 sequence (whole entry): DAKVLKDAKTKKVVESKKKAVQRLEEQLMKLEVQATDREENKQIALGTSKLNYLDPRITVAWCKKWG
# Calf thymus DNA [21] = experiment: Binding affinity to calf thymus double stranded DNA at 20 uM by CD spectroscopic method; assay type: nucleic-acid assay; conditions: Bos taurus
# A549 = experiment: Antiproliferative activity against human A549 cells after 48 hrs by MTT assay; assay type: functional, cell-based; conditions: A549, 48 h
# DU-145 [22] = experiment: Cell cycle arrest in human DU145 cells assessed as accumulation at sub-G1 phase at 2 uM after 48 hrs by FACS analysis (reference value: 7.71%); assay type: functional
# DU-145 [23] = experiment: Induction of apoptosis in human DU145 cells assessed as late apoptotic cells at 2 uM after 48 hrs by annexin-V/FITC/propidium iodide staining-based FACS analysis (reference value: 4.46%); assay type: functional
# DU-145 [24] = experiment: Induction of apoptosis in human DU145 cells assessed as necrotic cells at 2 uM after 48 hrs by annexin-V/FITC/propidium iodide staining-based FACS analysis (reference value: 0.49%); assay type: functional
# HeLa = experiment: Antiproliferative activity against human HeLa cells after 48 hrs by MTT assay; assay type: functional, cell-based
# NIH3T3 = experiment: Antiproliferative activity against mouse NIH/3T3 cells after 48 hrs by MTT assay; assay type: functional, cell-based; conditions: NIH3T3, 48 h
# DU-145 [25] = experiment: Cell cycle arrest in human DU145 cells assessed as accumulation at G0/G1 phase at 1 uM after 48 hrs by FACS analysis (reference value: 53.60%); assay type: functional
smiles,measurement,setting,value
Fc1ccc(-c2nc(C(c3c[nH]c4ccccc34)c3c[nH]c4ccccc34)cc3c2[nH]c2ccccc23)cc1,Activity,DU-145 [1],62.86%
same,Activity,DNA [2],Not Active
same,Activity,Calf thymus DNA [3],Active
same,Activity,DU-145 [4],6.91%
same,IC50,DU-145 [5],1800 nM
same,Activity,DU-145 [6],19.16%
same,Activity,DNA [7],Active
same,IC50,MCF7,8500 nM
same,Activity,DU-145 [8],13.58%
same,Activity,DU-145 [9],8.49%
same,viability at 1 µM,DU-145 [10],84.7%
same,Activity,DU-145 [11],38.28%
same,Activity,Calf thymus DNA [12],Active
same,viability at 2 µM,DU-145 [13],55.5%
same,Activity,DU-145 [14],17.41%
same,Activity,DU-145 [15],6.55%
same,Activity,DU-145 [16],57.46%
same,Activity,Calf thymus DNA [17],Active
same,Activity,DU-145 [18],0.23%
same,Activity,Calf thymus DNA [19],10 to 12%
same,inhibition,[20],Active
same,Activity,Calf thymus DNA [21],Active
same,IC50,A549,2040 nM
same,Activity,DU-145 [22],4.93%
same,Activity,DU-145 [23],5.06%
same,Activity,DU-145 [24],1.14%
same,IC50,HeLa,3250 nM
same,IC50,NIH3T3,140000 nM
same,Activity,DU-145 [25],15.15%
Cc1ccc(-c2nc(C(c3c[nH]c4ccc(Br)cc34)c3c[nH]c4ccc(Br)cc34)cc3c2[nH]c2ccccc23)cc1,Activity,DU-145 [1],57.12%
same,Activity,DNA [2],Not Active
same,Activity,Calf thymus DNA [3],Active
same,Activity,DU-145 [4],5.57%
same,IC50,DU-145 [5],1860 nM
same,Activity,DU-145 [6],16.37%
same,Activity,DNA [7],Active
same,IC50,MCF7,5850 nM
same,Activity,DU-145 [8],15.92%
same,Activity,DU-145 [9],6.43%
same,viability at 1 µM,DU-145 [10],87%
same,Activity,DU-145 [11],32.76%
same,Activity,Calf thymus DNA [12],Active
same,viability at 2 µM,DU-145 [13],63.6%
same,Activity,DU-145 [14],19.52%
same,Activity,DU-145 [15],6.43%
same,Activity,DU-145 [16],22.04%
same,Activity,Calf thymus DNA [17],Active
same,Activity,DU-145 [18],0.12%
same,Activity,Calf thymus DNA [19],10 to 12%
same,inhibition,[20],Active
same,Activity,Calf thymus DNA [21],Active
same,IC50,A549,2510 nM
same,Activity,DU-145 [22],6.05%
same,Activity,DU-145 [23],3.12%
same,Activity,DU-145 [24],0.47%
same,IC50,HeLa,2540 nM
same,IC50,NIH3T3,125000 nM
same,Activity,DU-145 [25],54.58%
